Reference: ChEMBL document CHEMBL1122509, “(1,3-Dialkyl-5-amino-1H-pyrazol-4-yl)arylmethanones. A series of novel central nervous system depressants” (1984)

Legend:
Mus musculus [1] = organism: Mus musculus; assay: Central nervous system depressant activity; assay type: functional
How it was run: (§1)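 Male albino Webster mice, 20–26 g, groups of five, given ip doses of 250, 125, 63 mg/kg and lower until no effect was seen. Doses were calculated as active component and given in 0.9% saline or 100% propylene glycol. Observers scored motor activity, ataxia, depression, reflexes, posture, muscle tone and responses to noise, touch, restraint and transfer over 15–60 min. Survivors were held 24 h for a provisional acute toxicity level.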

Rattus norvegicus = assay: Evaluated for anticonvulsant activity to protect all rats tested, when administered subcutaneously; assay type: functional
Mus musculus [2] = assay: Compound was evaluated for the inhibition of Locomotion-Screen falloff test, at dose (mg/Kg) = 100; 31-59%; assay type: functional
How it was run: (§2)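 Unfasted male Swiss–Webster mice, 20–30 g, nine per dose in three groups of three, received 10, 30 or 100 mg/kg ip as parent compound in 0.2% methocel, 1 h before testing; controls got methocel. Screen test: percent of mice falling from a screen inverted 180° during 60 s. Then locomotion was read by actophotometer over 1 h as percent inhibition versus vehicle. Graded bands: 60–100% = A.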

Mus musculus [3] = assay: Compound was evaluated for the inhibition of Locomotion-Screen falloff test, at dose (mg/Kg) = 30; 31-59%; assay type: functional; how it was run: as §2
Mus musculus [4] = assay: Compound was evaluated for the inhibition of Locomotion-Screen falloff test, at dose (mg/Kg) = 10; 0-30%; assay type: functional; how it was run: as §2
Mus musculus [5] = assay: Compound was evaluated for the inhibition of Locomotion-Screen falloff test, at dose (mg/Kg) = 100; 60-100%; assay type: functional; how it was run: as §2
Mus musculus [6] = assay: Compound was evaluated for the inhibition of Locomotion-Screen falloff test, at dose (mg/Kg) = 30; 0-30%; assay type: functional; how it was run: as §2
Mus musculus [7] = assay: Compound was evaluated for the inhibition of Locomotion-Screen falloff test, at dose (mg/Kg) = 30; 60-100%; assay type: functional; how it was run: as §2
Mus musculus [8] = assay: Compound was evaluated for the inhibition of Locomotion-Screen falloff test, at dose (mg/Kg) = 10; 60-100%; assay type: functional; how it was run: as §2
Mus musculus [9] = assay: Compound was evaluated for the inhibition of Locomotion-Screen falloff test by ip route; assay type: functional; how it was run: as §2
Mus musculus [10] = assay: Compound was evaluated for the inhibition of Locomotion-Screen falloff test, at dose (mg/Kg) = 10; 31-59%; assay type: functional; how it was run: as §2
Mus musculus [11] = assay: Compound was evaluated for central nervous system depressant activity at 250 mg/kg; c=Quiet at 250 mg/kg; assay type: functional, organism-based; how it was run: as §1
Mus musculus [12] = assay: Compound was evaluated for the inhibition of Locomotion-Screen falloff test, at dose (mg/Kg) = 10; assay type: functional
How it was run: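 Swiss-Webster male mice (20–30 g, unfasted), 9 per dose in three groups of three; 10 mg/kg ip in 0.2% methocel, dosed as parent compound, 1 h before testing; methocel-injected controls. Inverted wire screen (180° rotation, 60 s) scored as percent falling off. Then actophotometer counts over 1 h give percent inhibition versus vehicle; graded A = 60–100%.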

CCCn1nc(C)c(C(=O)c2ccccc2Cl)c1N
Activity (Mus musculus [1]): 8 mg/kg | Activity (Rattus norvegicus): 32 mg/kg

COc1ccccc1C(=O)c1c(C)nn(C)c1N
Activity (Mus musculus [1]): 32 mg/kg | Inhibition (Mus musculus [2]): 31% | Activity (Rattus norvegicus): 125 mg/kg | Inhibition (Mus musculus [3]): 31% | Inhibition (Mus musculus [4]): 0%

CCCn1nc(C)c(C(=O)c2ccccc2OC)c1N
Activity (Mus musculus [1]): 16 mg/kg | Activity (Rattus norvegicus): 125 mg/kg

Cc1nn(C)c(N)c1C(=O)c1ccccc1Cl
Inhibition (Mus musculus [5]): 60% | Activity (Mus musculus [1]): 63 mg/kg | Inhibition (Mus musculus [6]): 0% | Activity (Rattus norvegicus): 125 mg/kg | Inhibition (Mus musculus [4]): 0%

Cc1nn(C(C)C)c(N)c1C(=O)c1ccccc1Cl
Activity (Mus musculus [1]): 63 mg/kg | Activity (Rattus norvegicus): 500 mg/kg

CCCCn1nc(C)c(C(=O)c2cccc(Cl)c2)c1N
Activity (Mus musculus [1]): 32 mg/kg | Activity (Rattus norvegicus): 500 mg/kg

Cc1nn(C)c(N)c1C(=O)c1ccccc1F
Inhibition (Mus musculus [7]): 60% | Activity (Mus musculus [1]): 32 mg/kg | Inhibition (Mus musculus [8]): 60% | Activity (Rattus norvegicus): 250 mg/kg | ED50 (Mus musculus [9]): 9.4 mg/kg

CCCn1nc(C)c(C(=O)c2cccc(OC)c2Cl)c1N
Activity (Mus musculus [1]): 16 mg/kg | Activity (Rattus norvegicus): 63 mg/kg

COc1cccc(C(=O)c2c(C)nn(C)c2N)c1Cl
Activity (Mus musculus [1]): 32 mg/kg | Activity (Rattus norvegicus): 250 mg/kg

CCCn1nc(C)c(C(=O)c2ccccc2C(F)(F)F)c1N
Activity (Mus musculus [1]): 8 mg/kg | Activity (Rattus norvegicus): 63 mg/kg

CCc1nn(C)c(N)c1C(=O)c1ccccc1F
Activity (Mus musculus [1]): 32 mg/kg | Inhibition (Mus musculus [2]): 31% | Inhibition (Mus musculus [6]): 0% | Activity (Rattus norvegicus): 250 mg/kg | Inhibition (Mus musculus [4]): 0%

CCCn1nc(C)c(C(=O)c2ccccc2Br)c1N
Activity (Mus musculus [1]): 8 mg/kg | Activity (Rattus norvegicus): 32 mg/kg

Cc1nn(-c2ccccc2)c(N)c1C(=O)c1ccccc1Cl
Activity (Mus musculus [1]): 250 mg/kg

CSc1ccc2c(c1)N(CCC1CCCCN1C)c1ccccc1S2 (configuration not stated) [THIORIDAZINE]
Inhibition (Mus musculus [8]): 60% | ED50 (Mus musculus [9]): 2.9 mg/kg

Cn1nc(-c2ccccc2)c(C(=O)c2ccccc2Cl)c1N
Activity (Mus musculus [1]): 250 mg/kg

Cc1nn(C)c(N)c1C(=O)c1ccccc1
Inhibition (Mus musculus [5]): 60% | Activity (Mus musculus [1]): 63 mg/kg | Activity (Rattus norvegicus): 500 mg/kg | Inhibition (Mus musculus [3]): 31% | Inhibition (Mus musculus [4]): 0%

Cc1nn(C)c(N)c1C(=O)c1ccsc1
Activity (Mus musculus [1]): 16 mg/kg

CCCn1nc(C)c(C(=O)c2cccs2)c1N
Activity (Mus musculus [1]): 250 mg/kg | Activity (Rattus norvegicus): 125 mg/kg

Cc1nn(C)c(N)c1C(=O)c1ccccc1C(F)(F)F
Inhibition (Mus musculus [5]): 60% | Activity (Mus musculus [1]): 125 mg/kg | Activity (Rattus norvegicus): 250 mg/kg | Inhibition (Mus musculus [3]): 31% | Inhibition (Mus musculus [4]): 0%

CCCCc1nn(C)c(N)c1C(=O)c1ccccc1Cl
Activity (Rattus norvegicus): 125 mg/kg

CCn1nc(C)c(C(=O)c2ccccc2Cl)c1N
Activity (Mus musculus [1]): 32 mg/kg | Activity (Rattus norvegicus): 16 mg/kg

CCc1nn(C)c(N)c1C(=O)c1ccccc1
Inhibition (Mus musculus [7]): 60% | Activity (Mus musculus [1]): 16 mg/kg | Inhibition (Mus musculus [10]): 31% | Inhibition (Mus musculus [2]): 31% | Activity (Rattus norvegicus): 250 mg/kg

CCCn1nc(C)c(C(=O)c2ccccc2C)c1N
Activity (Mus musculus [1]): 16 mg/kg | Activity (Rattus norvegicus): 63 mg/kg

Cc1nn(C2CCCCC2)c(N)c1C(=O)c1ccccc1Cl
Activity (Mus musculus [11]): Quiet at 250mg/kg

CCc1nn(C)c(N)c1C(=O)c1cccc(F)c1
Activity (Mus musculus [1]): 63 mg/kg | Activity (Rattus norvegicus): 500 mg/kg

O=c1[nH]c2ccccc2n1C1CCN(CCCC(c2ccc(F)cc2)c2ccc(F)cc2)CC1 [PIMOZIDE]
ED50 (Mus musculus [12]): 5.9 mg/kg | Inhibition (Mus musculus [8]): 60%

CCCn1nc(C)c(C(=O)c2ccc(Cl)cc2)c1N
Activity (Mus musculus [1]): 16 mg/kg | Activity (Rattus norvegicus): 32 mg/kg

CCc1nn(C)c(N)c1C(=O)c1ccccc1Cl
Activity (Mus musculus [1]): 63 mg/kg | Activity (Rattus norvegicus): 500 mg/kg

CC(C)c1nn(C)c(N)c1C(=O)c1ccccc1Cl
Activity (Mus musculus [1]): 63 mg/kg

CCCc1nn(C)c(N)c1C(=O)c1ccccc1Cl
Activity (Mus musculus [1]): 32 mg/kg | Activity (Rattus norvegicus): 125 mg/kg

Cc1nn(C)c(N)c1C(=O)c1ccccc1Br
Activity (Mus musculus [1]): 63 mg/kg | Inhibition (Mus musculus [10]): 31% | Inhibition (Mus musculus [2]): 31% | Inhibition (Mus musculus [6]): 0% | Activity (Rattus norvegicus): 125 mg/kg

CCCCn1nc(C)c(C(=O)c2ccccc2Cl)c1N
Activity (Mus musculus [1]): 8 mg/kg | Activity (Rattus norvegicus): 125 mg/kg

Cc1nn(C)c(N)c1C(=O)c1ccc(Cl)cc1
Inhibition (Mus musculus [5]): 60% | Activity (Mus musculus [1]): 125 mg/kg | Inhibition (Mus musculus [6]): 0% | Activity (Rattus norvegicus): 125 mg/kg | Inhibition (Mus musculus [4]): 0%

Cc1nn(C)c(N)c1C(=O)c1cccc(C(F)(F)F)c1
Activity (Mus musculus [1]): 4 mg/kg | Inhibition (Mus musculus [2]): 31% | Inhibition (Mus musculus [6]): 0% | Activity (Rattus norvegicus): 125 mg/kg | Inhibition (Mus musculus [4]): 0%

Cc1nn(C)c(N)c1C(=O)c1cccs1
Inhibition (Mus musculus [5]): 60% | Inhibition (Mus musculus [7]): 60% | Activity (Mus musculus [1]): 8 mg/kg | ED50 (Mus musculus [9]): 34.2 mg/kg | Inhibition (Mus musculus [4]): 0%

Cc1ccccc1C(=O)c1c(C)nn(C)c1N
Inhibition (Mus musculus [5]): 60% | Activity (Mus musculus [1]): 32 mg/kg | Inhibition (Mus musculus [10]): 31% | Inhibition (Mus musculus [6]): 0% | Activity (Rattus norvegicus): 125 mg/kg

Cc1nn(C)c(N)c1C(=O)c1cccc(Cl)c1
Activity (Mus musculus [1]): 125 mg/kg | Inhibition (Mus musculus [2]): 31% | Inhibition (Mus musculus [6]): 0% | Activity (Rattus norvegicus): 63 mg/kg | Inhibition (Mus musculus [4]): 0%
